The record followed here is ChEMBL document CHEMBL1148583, “Substituted 2-thioxoimidazolidin-4-ones and imidazolidine-2,4-diones as fatty acid amide hydrolase inhibitors templates” (J Med Chem, 2006).

Structures are written as SMILES. Some results are limits rather than exact numbers.

In test [1] the target is Cannabinoid receptor 1 (Homo sapiens) (UniProt P21554). Nature of the test: Displacement of [3H]SR141716A from human CB1 expressed in CHO cells at 10 uM. It counts as cell-based. The method in brief: (§1)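 Membranes from CHO cells expressing hCB1 or hCB2 (40 µg per tube). Radioligand was 1 nM [3H]-SR141716A for CB1 or 1 nM [3H]-CP-55,940 for CB2. Competitor at 10 µM; nonspecific binding defined with 10 µM HU-210. Incubation 1 h at 30 °C in 50 mM Tris-HCl, 3 mM MgCl2, 1 mM EDTA, 0.5% BSA, pH 7.4. Filtered on PEI-treated GF/B and counted. Result is % displacement, ≥3 runs in duplicate, mean ± SEM.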
Cannabinoid receptor 1 (Homo sapiens), sequence (P21554 whole entry): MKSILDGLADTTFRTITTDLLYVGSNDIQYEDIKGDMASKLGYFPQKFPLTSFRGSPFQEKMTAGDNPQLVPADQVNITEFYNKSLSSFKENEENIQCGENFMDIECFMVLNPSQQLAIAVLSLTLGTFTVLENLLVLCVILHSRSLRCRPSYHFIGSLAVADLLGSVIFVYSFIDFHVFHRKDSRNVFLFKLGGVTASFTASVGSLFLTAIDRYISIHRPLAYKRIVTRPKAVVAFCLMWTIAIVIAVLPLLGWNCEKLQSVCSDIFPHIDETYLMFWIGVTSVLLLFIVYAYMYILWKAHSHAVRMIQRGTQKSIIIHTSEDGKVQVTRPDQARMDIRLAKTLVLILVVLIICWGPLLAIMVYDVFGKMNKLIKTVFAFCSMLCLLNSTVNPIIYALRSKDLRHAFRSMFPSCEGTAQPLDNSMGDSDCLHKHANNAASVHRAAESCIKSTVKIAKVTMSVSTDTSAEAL
(In general: Loss of bound radioactivity is the signal in a displacement assay; it reports binding, not function.)

Test [2] addresses Cannabinoid receptor 2 (Homo sapiens) (UniProt P34972). Nature of the test: Displacement of [3H]CP-55940 from human CB2 expressed in CHO cells at 10 uM. It is filed as cell-based. The method in brief: as §1

Cannabinoid receptor 2 (Homo sapiens), sequence (P34972 whole entry): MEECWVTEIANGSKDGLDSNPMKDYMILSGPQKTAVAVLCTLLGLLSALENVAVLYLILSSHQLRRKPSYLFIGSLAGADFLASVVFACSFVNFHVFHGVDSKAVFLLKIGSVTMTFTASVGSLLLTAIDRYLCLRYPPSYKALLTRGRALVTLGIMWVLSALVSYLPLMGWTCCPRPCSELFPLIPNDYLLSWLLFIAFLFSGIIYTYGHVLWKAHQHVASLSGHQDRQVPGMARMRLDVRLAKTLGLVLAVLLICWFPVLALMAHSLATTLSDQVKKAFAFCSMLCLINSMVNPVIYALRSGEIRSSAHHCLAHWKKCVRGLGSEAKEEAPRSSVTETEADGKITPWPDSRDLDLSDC

As for `CC(C)CN1C(=O)C(c2ccccc2)(c2ccccc2)NC1=S`, the figures for the Activity in test [1] and in test [2] were 34.6% and less than 10%, respectively.
The corresponding values for `O=C1N(c2ccccc2)C(=S)NC1(c1ccccc1)c1ccccc1` are 32.6% and less than 20%.
On the same counts, the results for `CCCCCCCCN1C(=O)NC(c2ccc(Cl)cc2)(c2ccc(Cl)cc2)C1=O` are 39.5% and less than 20%.
The corresponding values for `CCCCN1C(=O)C(c2ccc(Cl)cc2)(c2ccc(Cl)cc2)NC1=S` are 72.7% and less than 20%.
`O=C1N(Cc2ccccc2)C(=S)NC1(c1ccc(Cl)cc1)c1ccc(Cl)cc1`: the Activity in test [1] is 74.2%; in test [2], less than 15%.
On the same counts, the results for `CCCCCCCCN1C(=O)NC(c2ccccc2)(c2ccccc2)C1=O` are 25.1% and less than 20%.
Consider `CCCCCCCN1C(=O)C(c2ccccc2)(c2ccccc2)N(CCCCCCC)C1=S`, for which the Activity in test [1] and in test [2] was less than 20% in each case.
In the case of `CCCCN1C(=O)NC(c2ccc(Cl)cc2)(c2ccc(Cl)cc2)C1=O`, the Activity in test [1] is 51.2%; in test [2] it was less than 20%.
For the compound `CCCCCCCCN1C(=O)C(c2ccc(Cl)cc2)(c2ccc(Cl)cc2)NC1=S`, the figures for the Activity in test [1] and in test [2] were 36.6% and less than 10%, respectively.
On the same counts, the results for `O=C1N(CCCO)C(=S)NC1(c1ccccc1)c1ccccc1` are 20.8% and less than 20%.
On the same counts, the results for `CCCCN1C(=O)NC(c2ccc(Br)cc2)(c2ccc(Br)cc2)C1=O` are 69.2% and 23.1%.
Turning to `O=C1NC(c2ccccc2)(c2ccccc2)C(=O)N1Cc1ccccc1`, the Activity in test [1] was 33.7%; in test [2], less than 20%.
On the same counts, the results for `CCCCCCCN1C(=O)C(c2ccccc2)NC1=S` (stereo not drawn) are less than 20% and less than 20%.
On to `CCCCCCCN1C(=O)C(c2ccccc2)N(c2ccccc2)C1=O` (stereo not drawn), for which the Activity in test [1] was 45.6%; in test [2] it was less than 20%.
The corresponding values for `COCCCN1C(=O)C(c2ccccc2)(c2ccccc2)NC1=S` are 29.4% and less than 20%.
On the same counts, the results for `CCCCCCN1C(=O)C(c2ccccc2)(c2ccccc2)NC1=S` are 21.9% and less than 20%.
The corresponding values for `O=C1N(CCc2ccccc2)C(=S)NC1(c1ccccc1)c1ccccc1` are 29.3% and less than 20%.
In the case of `CCCCCCCN1C(=O)NC(c2ccc(Br)cc2)(c2ccc(Br)cc2)C1=O`, the values for the Activity in test [1] and in test [2] were 44.8% and less than 20%, respectively.
`O=C1NC(=O)N(c2ccccc2)C1c1ccccc1` (stereo not drawn): the Activity in test [1] and in test [2] was less than 20% in each case.
On to `CCCCN1C(=O)C(c2ccccc2)(c2ccccc2)NC1=S`, for which the Activity is 42.8% in test [1] and less than 10% in test [2].
Take `CCCCCCCN1C(=O)C(c2ccc(Br)cc2)(c2ccc(Br)cc2)NC1=S`: the Activity in test [1] was 34.2%; in test [2] it was less than 20%.
On the same counts, the results for `O=C1C(c2ccccc2)NC(=S)N1c1ccccc1` (stereo not drawn) are less than 20% and less than 20%.
As for `CCCCCCCC/C=C\CCCCCCCCN1C(=O)C(c2ccccc2)(c2ccccc2)NC1=S`, the Activity in test [1] and in test [2] was less than 10% throughout.
For `CCCCCCCN1C(=O)CNC1=O`, the Activity in test [1] and in test [2] was less than 20% each time.
On to `O=C1NC(=O)C(c2ccccc2)(c2ccccc2)N1`, for which the Activity in test [1] and in test [2] was less than 20% in each case.
Consider `CCCCCCCN1C(=O)C(c2ccccc2)(c2ccccc2)NC1=S`, for which the Activity in test [1] is 28.8%; in test [2], less than 20%.
The corresponding values for `CCCCCCCCCCCCCCCCCCN1C(=O)C(c2ccccc2)(c2ccccc2)NC1=S` are less than 10% and less than 10%.
The corresponding values for `CCCCCCCCN1C(=O)NC(c2ccc(C)cc2)(c2ccc(C)cc2)C1=O` are 24.5% and less than 20%.
The corresponding values for `O=C1NC(=S)NC1(c1ccccc1)c1ccccc1` are less than 15% and less than 10%.
